In ChEMBL document CHEMBL1148948, “Biotransformation of nobiletin by Aspergillus niger and the antimutagenic activity of a metabolite, 4'-hydroxy-5,6,7,8,3'-pentamethoxyflavone” (2004):
Calls of active or inactive are those of the source.

Experiments:
Assay type in all cases: functional, organism-based
Settings in all cases: Salmonella enterica subsp. enterica serovar Typhimurium
Salmonella typhimurium [1] = experiment: Antimutagenic activity in Salmonella Typhimurium TA1535 carrying pSK1002 containing umuC'-lacZ fused gene assessed as suppression of furyfuramide-induced SOS response to alteration in DNA synthesis measured by beta-galactosidase activity by Umu test
Method in brief: (§1)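 S. typhimurium TA1535/pSK1002 (umuC′-′lacZ fusion on the plasmid). The overnight culture was diluted 50-fold in fresh TGA medium and grown at 37 °C to A600 0.25-0.30. SOS induction was read as β-galactosidase activity in Miller units. The S9 mix used rat liver S9 (phenobarbital/5,6-benzoflavone-pretreated males) with G-6-P, NADH and NADPH cofactors.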

Salmonella typhimurium [2] = experiment: Antimutagenic activity in Salmonella Typhimurium TA1535 carrying pSK1002 containing umuC'-lacZ fused gene assessed as suppression of 0.1 j/M2 UV light-induced SOS response to alteration in DNA synthesis measured by beta-galactosidase activity by Umu test; method in brief: as §1
Salmonella typhimurium [3] = experiment: Antimutagenic activity in Salmonella Typhimurium TA1535 carrying pSK1002 containing umuC'-lacZ fused gene assessed as suppression of Trp-P-1-induced SOS response to alteration in DNA synthesis measured by beta-galactosidase activity by Umu test; method in brief: as §1
Salmonella typhimurium [4] = experiment: Antimutagenic activity in Salmonella Typhimurium TA1535 carrying pSK1002 containing umuC'-lacZ fused gene assessed as suppression of MeIQ-induced SOS response to alteration in DNA synthesis measured by beta-galactosidase activity by Umu test; method in brief: as §1

Measured: Activity

COc1ccc(-c2cc(=O)c3c(OC)c(OC)c(OC)c(OC)c3o2)cc1OC
active: all assays above
